CHO parental Ca = ATP-evoked calcium signal inhibitors, parental CHO, primary screen, counter-screen for OX1R antagonist project, cell-based, fluorescence, Fluo-8 calcium dye. parental CHO-K1, ATP-induced calcium, Fluo-8 fluorescence. inhibition, % at 5.6 µM. 0.63% of 330,000 active;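 active = inhibition above that plate's mean sample inhibition plus 3 SD, cut at about 26% in these data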
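Material: parental CHO cells / Compound: single nominal dose of 5.6 µM per compound / Signal: Fluo-8 fluorescence / Replicates: singlicate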
OX1R antag-1 = antagonists of human orexin 1 receptor (OX1R) | Orexin/Hypocretin receptor type 1 (Homo sapiens), O43613 | OX1R-expressing cells, FRET antagonist read-out | inhibition, % at 6.6 µM | 1.8% of 330,000 active; in the data active = inhibition mostly above about 38%, no sharp cut-off; inactive = mostly below about 40%
OXTR potentiate = human OXTR potentiators, primary screen, fluorescence, CHO-OTR cells, Fluo-8 calcium | Oxytocin receptor (Homo sapiens), P30559 | 0.061% of 320,000 active | AID 2445, 2010 | Fluo-8 calcium fluorescence, potentiator mode; 0% = oxytocin EC15, 100% = EC100 | activation, % at 3 µM;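 active = activation above that plate's cutoff, the mean activation of tested compounds plus 3 SD, cut at about 6.6% in these data, passing the limit was not always enough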
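Assay system: CHO cell line stably expressing human OTR. Reagent: EC15 oxytocin agonist. Dosing: single dose, 3.0 µM nominal final compound concentration. Timing: compound 6 min at room temperature before oxytocin, 100 s read. Signal: kinetic Fluo-8 calcium fluorescence. Controls: oxytocin EC15 low and EC100 high.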
OXTR agonist = human OXTR agonists, primary screen, fluorescence, CHO-OTR cells, Fluo-8 calcium; AID 2435, 2010; Oxytocin receptor (Homo sapiens), P30559; Fluo-8 calcium fluorescence; normalized: DMSO 0%, oxytocin 100%; activation, % at 3 µM; 0.32% of 320,000 active;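 active = activation above the mean of all tested compounds plus 3 SD, cutoff set per screening run, cut at about 20% in these data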;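 note: peak over basal fluorescence ratio from a 100 s FLIPR kinetic read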
V1aR counter = agonists of human V1a receptor, primary screen, counter-screen for OXTR agonist project, fluorescence, CHO-V1R cells; 0.25% of 320,000 active; activation, % at 3 µM; Fluo-8 calcium fluorescence, agonist mode; 0% DMSO, 100% 3 nM vasopressin; Vasopressin V1a receptor (Homo sapiens), P37288;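 active = activation above the mean activation of all tested compounds plus 3 SD, per screening run, cut at about 20% in these data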;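 note: signal is peak over basal fluorescence ratio across a 100 second FLIPR read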
Target sequence (P37288 whole entry, looked up): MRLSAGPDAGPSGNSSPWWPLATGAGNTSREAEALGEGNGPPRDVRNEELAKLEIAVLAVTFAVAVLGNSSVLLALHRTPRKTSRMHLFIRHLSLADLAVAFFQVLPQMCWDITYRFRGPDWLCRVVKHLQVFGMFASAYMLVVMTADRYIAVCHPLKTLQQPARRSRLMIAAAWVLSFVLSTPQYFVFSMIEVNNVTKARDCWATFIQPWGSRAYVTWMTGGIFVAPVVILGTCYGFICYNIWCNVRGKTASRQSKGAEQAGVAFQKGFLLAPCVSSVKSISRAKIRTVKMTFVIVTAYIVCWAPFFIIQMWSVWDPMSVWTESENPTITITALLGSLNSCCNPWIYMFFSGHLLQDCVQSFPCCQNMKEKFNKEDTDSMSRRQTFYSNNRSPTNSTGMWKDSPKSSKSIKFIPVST
OX1R antag-2 = OX1R (HCRTR1) antagonists, primary screen, fluorescence, CHO/OX1R cells, Fluo-8 calcium, orexin A; Orexin/Hypocretin receptor type 1 (Homo sapiens), O43613; Fluo-8 calcium fluorescence; inhibition, % at 5 µM; 0.43% of 330,000 active; AID 434989, 2010;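 active = inhibition above its plate's threshold, mean inhibition of all tested compounds on the plate plus 3 SD, cut at about 37% in these data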
OX1R Fluo8 conf = OX1R (HCRTR1) antagonists, confirmation, fluorescence, CHO/OX1R cells, Fluo-8 calcium, orexin A; 38% of 1,100 active; shares compounds with OX1R antag-2; inhibition, % at 5 µM; orexin A calcium Fluo-8 fluorescence; in the data active = inhibition above about 29%
CHO Ca triplic = ATP-evoked calcium inhibition in parental CHO, counter-screen for OX1R antagonist project, cell-based, fluorescence, CHO-K1, triplicate; AID 492965, 2010; inhibition, % at 5.6 µM; ATP-induced calcium, Fluo-8 fluorescence; shares compounds with OX1R antag-2; 9.3% of 1,100 active;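 active = inhibition above a per-plate limit, the mean inhibition of that plate's test compounds plus 3 SD, cut at about 25% in these data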
OX1R HTRF conf = OX1R (HCRTR1) antagonists, confirmation, cell-based, HTRF; shares compounds with OX1R antag-1; OX1R-expressing cells, HTRF antagonist assay; inhibition, % at 6.6 µM; 49% of 1,800 active; AID 492964, 2010; in the data active = inhibition above about 55%;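 note: CHO cells expressing OX1R stimulated with orexin A at about EC80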
CHO-K1 HTRF cnt = signal inhibition in parental CHO-K1 cells, counter-screen for OX1R antagonist project, cell-based, HTRF; shares compounds with OX1R antag-1; HTRF counterscreen; inhibition, % at 6.6 µM; 48% of 1,800 active; AID 493232, 2011; in the data active = inhibition above about 17%
A number is an active result. Sampled rows, rich in hits. Any-hit rate of the full collection: about 2.6%.

Nn1cnnc1SCC(=O)N1CCc2ccccc2C1 was read as CHO parental Ca inactive, OX1R antag-1 inactive, OXTR potentiate inactive, OXTR agonist inactive, V1aR counter inactive and OX1R antag-2 inactive.
`CCN(CC)c1ccc(/C=N/NC(=O)c2ccco2)c(O)c1` gave CHO parental Ca inactive, OX1R antag-1 68, OXTR potentiate inactive, OXTR agonist inactive, V1aR counter inactive, OX1R antag-2 36, OX1R Fluo8 conf 73, CHO Ca triplic inactive, OX1R HTRF conf 88 and CHO-K1 HTRF cnt inactive.
Screening CCOC(=O)c1ccc2nc(NC(=O)c3ccco3)sc2c1 returned CHO parental Ca inactive, OX1R antag-1 81, OXTR potentiate inactive, OXTR agonist inactive, V1aR counter inactive, OX1R antag-2 inactive, OX1R Fluo8 conf 35, CHO Ca triplic inactive, OX1R HTRF conf 86 and CHO-K1 HTRF cnt 18.
Screening O=C(CCCOc1ccccc1)Nc1cccnc1 returned CHO parental Ca inactive, OX1R antag-1 inactive, OXTR potentiate inactive, OXTR agonist inactive, V1aR counter inactive and OX1R antag-2 inactive.
Cc1ccc(CNC(=O)CN(C(=O)C2(C)CC(=O)N=C3C=CC=CN32)c2cccc(C)c2C)cc1 (stereo not given) was read as CHO parental Ca inactive, OX1R antag-1 inactive, OXTR potentiate inactive, OXTR agonist inactive, V1aR counter inactive and OX1R antag-2 inactive.
For O=C(Nc1ccc2c(c1)OCO2)c1cc(-c2cccnc2)nc2ccccc12 the results were CHO parental Ca inactive, OX1R antag-1 inactive, OXTR potentiate inactive, OXTR agonist inactive, V1aR counter inactive and OX1R antag-2 inactive.
`CCN(CC)c1ccc(NC(=O)Cn2c(C(C)NC(=O)c3ccccc3)nc3ccccc32)cc1` (stereo not given) gave CHO parental Ca inactive, OX1R antag-1 93, OXTR potentiate inactive, OXTR agonist inactive, V1aR counter inactive, OX1R antag-2 54, OX1R Fluo8 conf 61, CHO Ca triplic inactive, OX1R HTRF conf 88 and CHO-K1 HTRF cnt inactive.
`Cc1ccnc2ccc(-c3nc4ccccc4o3)cc12` gave CHO parental Ca inactive, OX1R antag-1 92, OXTR potentiate inactive, OXTR agonist inactive, V1aR counter inactive, OX1R antag-2 41, OX1R Fluo8 conf 48, CHO Ca triplic inactive, OX1R HTRF conf 94 and CHO-K1 HTRF cnt inactive.
`CN(Cc1c(C(=O)N/N=C/c2ccc(O)cc2)nnn1-c1nonc1N)c1ccccc1` gave CHO parental Ca inactive, OX1R antag-1 95, OXTR potentiate inactive, OXTR agonist inactive, V1aR counter inactive, OX1R antag-2 80, OX1R Fluo8 conf 37, CHO Ca triplic inactive, OX1R HTRF conf 79 and CHO-K1 HTRF cnt inactive.
Screening NS(=O)(=O)c1ccc(N/N=C/c2ccc(O)cc2O)c([N+](=O)[O-])c1 returned CHO parental Ca inactive, OX1R antag-1 inactive, OXTR potentiate inactive, OXTR agonist inactive, V1aR counter inactive and OX1R antag-2 inactive.
CCN(c1ccc(OC)cc1)S(=O)(=O)c1cc(-c2cc(C)no2)ccc1C(C)C was read as CHO parental Ca inactive, OX1R antag-1 inactive, OXTR potentiate inactive, OXTR agonist inactive, V1aR counter inactive, OX1R antag-2 inactive, OX1R Fluo8 conf inactive and CHO Ca triplic inactive.
For CNc1nc(Nc2ccc(C)c(Cl)c2)c2cnn(C)c2n1 the results were CHO parental Ca inactive, OX1R antag-1 84, OXTR potentiate inactive, OXTR agonist inactive, V1aR counter inactive, OX1R antag-2 inactive, OX1R Fluo8 conf inactive, CHO Ca triplic inactive, OX1R HTRF conf 84 and CHO-K1 HTRF cnt inactive.
`Cc1cnc(NC(=O)c2ccc(-c3nc4ccccc4s3)o2)s1` gave CHO parental Ca inactive, OX1R antag-1 106, OXTR potentiate inactive, OXTR agonist inactive, V1aR counter inactive, OX1R antag-2 82, OX1R Fluo8 conf 83, CHO Ca triplic inactive, OX1R HTRF conf 101 and CHO-K1 HTRF cnt inactive.
For Cc1cc(C(=O)NCc2cccc(Cl)c2)c2ccccc2n1 the results were CHO parental Ca inactive, OX1R antag-1 87, OXTR potentiate inactive, OXTR agonist inactive, V1aR counter inactive, OX1R antag-2 inactive, OX1R Fluo8 conf 31, CHO Ca triplic inactive, OX1R HTRF conf 67 and CHO-K1 HTRF cnt inactive.
For O=C(CSc1nc2ncccc2[nH]1)Nc1ccccc1-c1ccccc1 the results were CHO parental Ca inactive, OX1R antag-1 72, OXTR potentiate inactive, OXTR agonist inactive, V1aR counter inactive, OX1R antag-2 inactive, OX1R Fluo8 conf 31, CHO Ca triplic inactive, OX1R HTRF conf 72 and CHO-K1 HTRF cnt inactive.
Screening CCOc1ccccc1NC(=O)COC(=O)C(CC(C)C)N1C(=O)C2CC=CCC2C1=O (stereo not given) returned CHO parental Ca inactive, OX1R antag-1 60, OXTR potentiate inactive, OXTR agonist inactive, V1aR counter inactive, OX1R antag-2 inactive, OX1R Fluo8 conf inactive, CHO Ca triplic inactive, OX1R HTRF conf inactive and CHO-K1 HTRF cnt inactive.
Cc1cccc(N(Cc2ccccc2)C(=O)CN2C(=O)NC3(CCCC3)C2=O)c1 was read as CHO parental Ca inactive, OX1R antag-1 inactive, OXTR potentiate inactive, OXTR agonist inactive, V1aR counter inactive and OX1R antag-2 inactive.
Cc1cccc[n+]1CCCCCCCCCC[n+]1ccccc1C was read as CHO parental Ca inactive, OX1R antag-1 inactive, OXTR potentiate inactive, OXTR agonist inactive, V1aR counter inactive and OX1R antag-2 inactive.

Screening data as filed in PubChem BioAssay.
